As usually defined, the Ki is the dissociation constant of the complex between target and ligand, obtained from inhibition or displacement. The low end stands for a stronger hold on the target, the high end for a looser hold on the target.

For test [1], the target named is T1, S-adenosylmethionine synthase isoform type-2 (Rattus norvegicus, UniProt P18298). Put plainly: Inhibitory constant against rat kidney Methionine adenosyltransferase II. The method in brief: (§1)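 MAT-II from rat kidney extract, taken through DEAE chromatography and diluted 10-fold daily. Duplicate 30-min incubations at 37 °C in 150 mM KCl–15 mM MgCl2–5 mM DTT–50 mM Tris-HCl pH 8.2 with 60 μM [14C]methionine. Mg-complexed inhibitor used at two levels (1-5 × Ki) against six to eight Mg-ATP levels (0.5-4.0 × KM). Product counted on phosphocellulose disks.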

Test [2] addresses T2, S-adenosylmethionine synthetase (MAT 1 and MAT 2) (Rattus norvegicus, UniProt P13444+P18298). Put plainly: […] rat Methionine adenosyltransferase was reported. The format is protein assay. The method in brief: (§2)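 MAT-T partly purified from rat Novikoff hepatoma cells grown intraperitoneally in rats: cytosol extract, DEAE-cellulose, stored at -20 °C, diluted 10-fold for use. Assay run in duplicate, 37 °C for 30 min, in 150 mM KCl–15 mM MgCl2–5 mM DTT–50 mM Tris-HCl pH 8.2 with 60 μM [14C]methionine. Inhibitors given as 1:1 Mg complexes at two levels of 1-5 × Ki, with six to eight Mg-ATP levels (0.5-4.0 × KM).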

Test [3] addresses T1, S-adenosylmethionine synthase isoform type-2. Put plainly: Inhibitory constant against rat kidney Methionine adenosyltransferase II, activity expressed as Ki. The method in brief:
as §1

In test [4] the target is T2, S-adenosylmethionine synthetase (MAT 1 and MAT 2). Put plainly: Competitive inhibition of rat methionine adenosyltransferase, activity expressed as Ki. The class given is protein assay. The method in brief: as §2
Test [5] has the same target. Put plainly: Inhibitory constant against rat methionine adenosyltransferase was reported. The class given is protein assay. The method in brief:
as §2

The target of test [6] is T3, S-adenosylmethionine synthase isoform type-1 (Rattus norvegicus, UniProt P13444). Put plainly: Inhibitory constant against rat liver Methionine adenosyltransferase I, activity expressed as Ki. The gist of the method:
(§3)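 Rat liver MAT-I, prepared free of MAT-II and MAT-III and diluted 5-fold. Duplicate assays at 37 °C, 30 min, in 150 mM KCl–7.5 mM MgSO4–2 mM DTT–50 mM HEPES pH 7.5 with 380 μM [14C]methionine. Two inhibitor levels (1:1 Mg complexes, 1-5 × Ki) run against six to eight Mg-ATP levels spanning 0.5-4.0 × KM. Ki taken from kinetic plots.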

The target of test [7] is T3, S-adenosylmethionine synthase isoform type-1. Put plainly: Inhibitory constant against rat liver Methionine adenosyltransferase I. The gist of the method: as §3

T1 sequence (P18298 whole entry, canonical isoform): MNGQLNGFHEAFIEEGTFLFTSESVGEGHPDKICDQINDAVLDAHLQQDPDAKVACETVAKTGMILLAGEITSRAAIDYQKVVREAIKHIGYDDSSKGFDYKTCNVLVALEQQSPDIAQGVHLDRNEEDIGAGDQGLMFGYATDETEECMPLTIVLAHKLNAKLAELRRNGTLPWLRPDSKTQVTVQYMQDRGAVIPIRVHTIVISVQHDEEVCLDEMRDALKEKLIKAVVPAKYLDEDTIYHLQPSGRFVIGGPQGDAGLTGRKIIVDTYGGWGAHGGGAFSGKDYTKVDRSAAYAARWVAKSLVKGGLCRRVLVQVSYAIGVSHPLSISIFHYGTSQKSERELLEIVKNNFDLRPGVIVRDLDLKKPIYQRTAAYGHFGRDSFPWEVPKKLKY
T3 sequence (P13444 whole entry, canonical isoform): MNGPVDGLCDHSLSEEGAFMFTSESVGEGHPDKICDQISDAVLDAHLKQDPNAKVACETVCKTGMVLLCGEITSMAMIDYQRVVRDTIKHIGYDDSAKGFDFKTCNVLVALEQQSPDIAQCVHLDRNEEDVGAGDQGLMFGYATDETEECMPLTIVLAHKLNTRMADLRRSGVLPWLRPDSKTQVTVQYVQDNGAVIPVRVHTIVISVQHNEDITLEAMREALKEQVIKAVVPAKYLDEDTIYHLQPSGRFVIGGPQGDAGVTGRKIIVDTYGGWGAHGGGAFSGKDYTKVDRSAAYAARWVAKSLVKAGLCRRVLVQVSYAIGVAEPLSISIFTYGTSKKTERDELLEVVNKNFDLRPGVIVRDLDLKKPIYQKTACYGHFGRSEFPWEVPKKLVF

As for `Nc1ncnc2c1ncn2[C@@H]1O[C@H](COP(=O)(O)CP(=O)(O)OP(=O)(O)O)[C@@H](O)[C@H]1O` [DIPHOSPHOMETHYLPHOSPHONIC ACID ADENOSYL ESTER], the Ki in test [1] is 300 µM; in test [2], 340 µM.

For the compound `CO[C@@H]1[C@H](O)[C@@H](COP(=O)(O)OP(=O)(O)OP(=O)(O)O)O[C@H]1n1cnc2c(N)ncnc21`, the Ki in test [3] was determined as 140 µM; in test [4] it was 170 µM.

For `CO[C@H]1[C@@H](O)[C@H](n2cnc3c(N)ncnc32)O[C@@H]1COP(=O)(O)OP(=O)(O)OP(=O)(O)O`, the values for the Ki in test [3] and in test [4] were 170 µM and 180 µM, respectively.

For `CCCCNc1ncnc2c1ncn2C1O[C@H](COP(=O)(O)OP(=O)(O)OP(=O)(O)O)[C@@H](O)[C@H]1O` (stereo not given in full), the Ki in test [1] was 530 µM; in test [5] it was 210 µM.

As for `CSc1nc(N)c2ncn([C@@H]3O[C@H](COP(=O)(O)OP(=O)(O)OP(=O)(O)O)[C@@H](O)[C@H]3O)c2n1`, the Ki in test [1] amounted to 600 µM; in test [2], 110 µM.

As to `CC(OP(=O)(O)OP(=O)(O)OP(=O)(O)O)[C@H]1O[C@@H](n2cnc3c(N)ncnc32)[C@H](O)[C@@H]1O` (stereo not given in full), the values for the Ki in test [3], in test [6] and in test [4] were 190 µM, 9 µM and 80 µM, respectively.

Consider `Nc1ncnc2c1ncn2[C@@H]1O[C@H](COP(=O)(O)OP(=O)(O)NP(=O)(O)O)[C@@H](O)[C@H]1O`, for which the Ki in test [1] worked out at 5.5 µM; in test [2], 4 µM.

For the compound `Nc1ncnc2c1nc(SCCC(N)C(=O)O)n2C1O[C@H](COP(=O)(O)OP(=O)(O)OP(=O)(O)O)[C@@H](O)[C@H]1O` (stereo not given in full), the inhibitory constant (Ki) came to 520 µM in test [1] and 3300 µM in test [7].

For the compound `CCCC(OP(=O)(O)OP(=O)(O)OP(=O)(O)O)[C@H]1O[C@@H](n2cnc3c(N)ncnc32)[C@H](O)[C@@H]1O` (stereo not given in full), the Ki worked out at 48 µM in test [3] and 37 µM in test [4].

As for `CSc1nc2c(N)ncnc2n1[C@@H]1O[C@H](COP(=O)(O)OP(=O)(O)OP(=O)(O)O)[C@@H](O)[C@H]1O`, in test [2], the Ki is 530 µM.

The values above are taken from ChEMBL document CHEMBL1123521, “Isozyme-specific enzyme inhibitors. 10. Adenosine 5'-triphosphate derivatives as substrates or inhibitors of methionine adenosyltransferases of rat normal and hepatoma tissues” (J Med Chem, 1986).
